Experiments:
[1] = target: Potassium channel subfamily K member 9 (Homo sapiens) (UniProt Q9NPC2); experiment: Agonist activity at TASK3 (unknown origin) expressed in HEK293 cells assessed as increase in K+ current at 10 uM measured at +60 mV by whole-cell patch clamp method relative to control; assay type: cell-based
[2] = target: T1, Potassium channel subfamily K member 4 (Homo sapiens) (UniProt Q9NYG8); experiment: Agonist activity at TRAAK (unknown origin) expressed in HEK293 cells assessed as increase in K+ current at 10 uM measured at +60 mV by whole-cell patch clamp method relative to control; assay type: cell-based
T1 sequence (whole entry): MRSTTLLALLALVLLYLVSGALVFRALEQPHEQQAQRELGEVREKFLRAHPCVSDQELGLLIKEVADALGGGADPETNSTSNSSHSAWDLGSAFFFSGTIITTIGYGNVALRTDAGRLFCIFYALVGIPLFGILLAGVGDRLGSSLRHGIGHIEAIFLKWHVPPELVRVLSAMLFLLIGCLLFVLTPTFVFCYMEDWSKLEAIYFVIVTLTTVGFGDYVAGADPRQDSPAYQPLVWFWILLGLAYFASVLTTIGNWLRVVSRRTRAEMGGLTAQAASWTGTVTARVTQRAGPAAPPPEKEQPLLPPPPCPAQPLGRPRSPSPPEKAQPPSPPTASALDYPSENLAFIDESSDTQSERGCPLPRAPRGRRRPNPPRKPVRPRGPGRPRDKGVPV

[3] = target: T2, Potassium channel subfamily K member 2 (Homo sapiens) (UniProt O95069); experiment: Agonist activity at human TREK1 expressed in HEK293 cells assessed as increase in K+ current at 10 uM measured at +60 mV by whole-cell patch clamp method relative to control; assay type: cell-based
T2 sequence (whole entry): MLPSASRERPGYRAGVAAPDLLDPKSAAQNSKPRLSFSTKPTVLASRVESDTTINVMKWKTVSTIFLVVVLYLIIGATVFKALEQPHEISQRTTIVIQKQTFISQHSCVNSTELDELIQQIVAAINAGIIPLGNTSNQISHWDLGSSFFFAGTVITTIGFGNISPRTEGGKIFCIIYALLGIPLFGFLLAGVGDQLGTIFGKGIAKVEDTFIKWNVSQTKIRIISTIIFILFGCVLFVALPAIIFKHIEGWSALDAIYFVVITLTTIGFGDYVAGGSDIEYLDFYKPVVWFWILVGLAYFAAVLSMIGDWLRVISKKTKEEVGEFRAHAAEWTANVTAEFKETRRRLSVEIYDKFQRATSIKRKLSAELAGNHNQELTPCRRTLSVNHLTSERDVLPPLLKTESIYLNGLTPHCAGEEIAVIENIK
In short: (§1)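 Human TREK-1 (kcnk2) in pIRES2-eGFP was stably expressed in HEK-293 cells under G418 selection, and cells were used 4–48 h after plating. Bath (mM): 140 NaCl, 10 TEA-Cl, 5 KCl, 3 MgCl2, 1 CaCl2, 10 HEPES, pH 7.4. Pipette (mM): 155 KCl, 3 MgCl2, 5 EGTA, 10 HEPES, pH 7.2. Holding was −80 mV, with a step to −100 mV then a 400 ms ramp to +60 mV every 5 s. Read-out was the ratio Imax/I0 taken from I/V curves. Stocks were 20 mM in DMSO.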

Mus musculus [4] = experiment: Antinociceptive activity in CD1 mouse assessed as inhibition of acetic acid-induced writhes at 10 mg/kg, sc pretreated for 15 mins followed by acetic acid challenge measured within 20 mins relative to control; assay type: functional
In short: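 Male CD1 mice (20-25 g), n=8 per group, dosed at 10 mg/kg s.c. or with vehicle (5% Tween 80 in 0.9% saline). Dosing was 15 min before i.p. 0.6% acetic acid (10 mL/kg). Abdominal writhes were counted for 20 min. Effect = (mean control writhes − mean test writhes)/mean control writhes ×100.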

Mus musculus [5] = experiment: Antinociceptive activity in CD1 mouse assessed as increase in thermal-stimulus induced paw withdrawal latency at 60 mg/kg, sc measured after 30 mins by hot plate method relative to control; assay type: functional
In short: (§2)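 Male CD1 mice (20-25 g), n=8 per group, given 60 mg/kg s.c. After 5 min acclimatization on a plate at room temperature, mice were placed on a 52 °C hotplate. Latency to forepaw or hindpaw licking or hindpaw flicking was recorded, with a 30 s cut-off. Latency was taken after two consecutive stable baselines, then 30 and 45 min post-dose. Effect = (postdrug − predrug latency)/predrug latency ×100.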

Mus musculus [6] = experiment: Antinociceptive activity in CD1 mouse assessed as increase in thermal-stimulus induced paw withdrawal latency at 60 mg/kg, sc measured after 45 mins by hot plate method relative to control; assay type: functional; in short: as §2
Mus musculus [7] = experiment: Antinociceptive activity in wild-type C57Bl/6J mouse assessed as increase in thermal-stimulus induced paw withdrawal latency at 60 mg/kg, sc measured after 30 mins by hot plate method relative to control; assay type: functional
In short: (§3)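 TREK-1−/− and wild-type C57Bl/6J littermates came from heterozygous crosses, n=7. Dose was 60 mg/kg s.c. The 52 °C hotplate measured paw-lick latency, 30 s cut-off, with baseline from two stable pre-dose latencies.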

Mus musculus [8] = experiment: Antinociceptive activity in wild-type C57Bl/6J mouse assessed as increase in thermal-stimulus induced paw withdrawal latency at 60 mg/kg, sc measured after 45 mins by hot plate method relative to control; assay type: functional; in short: as §3
Mus musculus [9] = experiment: Antinociceptive activity in TREK1 deficient C57Bl/6J mouse assessed as increase in thermal-stimulus induced paw withdrawal latency at 60 mg/kg, sc measured after 30 mins by hot plate method relative to control; assay type: functional; in short: as §3
Mus musculus [10] = experiment: Antinociceptive activity in TREK1 deficient C57Bl/6J mouse assessed as increase in thermal-stimulus induced paw withdrawal latency at 60 mg/kg, sc measured after 45 mins by hot plate method relative to control; assay type: functional; in short: as §3
Mus musculus [11] = experiment: In vivo activation of TREK1 in C57Bl/6J mouse assessed as increase in thermal-stimulus induced paw withdrawal latency at 60 mg/kg, sc measured after 30 mins by hot plate method relative to control; assay type: functional; in short: as §3
Mus musculus [12] = experiment: In vivo activation of TREK1 in C57Bl/6J mouse assessed as increase in thermal-stimulus induced paw withdrawal latency at 60 mg/kg, sc measured after 45 mins by hot plate method relative to control; assay type: functional; in short: as §3
[13] = target: T3, Potassium channel subfamily K member 10 (Homo sapiens) (UniProt P57789); experiment: Agonist activity at TREK-2 (unknown origin) expressed in HEK293 cells assessed as increase in K+ current at 10 uM measured at +60 mV by whole-cell patch clamp method relative to control; assay type: cell-based
T3 sequence (whole entry): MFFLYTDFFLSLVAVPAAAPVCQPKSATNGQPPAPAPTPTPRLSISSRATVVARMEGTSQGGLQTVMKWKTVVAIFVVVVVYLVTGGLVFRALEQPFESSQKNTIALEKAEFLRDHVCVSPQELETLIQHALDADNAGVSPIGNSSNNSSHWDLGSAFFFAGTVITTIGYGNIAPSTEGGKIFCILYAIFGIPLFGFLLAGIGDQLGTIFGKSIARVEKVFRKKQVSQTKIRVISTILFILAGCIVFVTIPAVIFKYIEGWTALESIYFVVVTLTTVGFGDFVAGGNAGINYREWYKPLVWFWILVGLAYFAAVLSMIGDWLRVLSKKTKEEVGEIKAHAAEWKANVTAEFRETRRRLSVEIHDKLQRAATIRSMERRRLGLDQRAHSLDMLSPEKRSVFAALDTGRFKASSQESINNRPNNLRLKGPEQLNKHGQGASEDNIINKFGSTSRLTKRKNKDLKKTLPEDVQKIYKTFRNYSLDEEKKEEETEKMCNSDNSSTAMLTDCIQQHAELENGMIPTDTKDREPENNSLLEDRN

[14] = target: Potassium channel subfamily K member 9 (Homo sapiens) (UniProt Q9NPC2); experiment: Agonist activity at TASK3 (unknown origin) expressed in HEK293 cells assessed as increase in K+ current at 20 uM measured at +60 mV by whole-cell patch clamp method relative to control; assay type: cell-based
[15] = target: T1, Potassium channel subfamily K member 4 (Homo sapiens); experiment: Agonist activity at TRAAK (unknown origin) expressed in HEK293 cells assessed as increase in K+ current at 20 uM measured at +60 mV by whole-cell patch clamp method relative to control; assay type: cell-based
[16] = target: T2, Potassium channel subfamily K member 2 (Homo sapiens); experiment: Agonist activity at human TREK1 expressed in HEK293 cells assessed as increase in K+ current at 20 uM measured at +60 mV by whole-cell patch clamp method relative to control; assay type: cell-based; in short: as §1
[17] = target: T3, Potassium channel subfamily K member 10 (Homo sapiens); experiment: Agonist activity at TREK-2 (unknown origin) expressed in HEK293 cells assessed as increase in K+ current at 20 uM measured at +60 mV by whole-cell patch clamp method relative to control; assay type: cell-based
[18] = target: T2, Potassium channel subfamily K member 2 (Homo sapiens); experiment: Agonist activity at human TREK1 expressed in HEK293 cells assessed as increase in K+ current at 100 uM measured at +60 mV by whole-cell patch clamp method relative to control; assay type: cell-based; in short: as §1
[19] = target: T4, Potassium channel subfamily K member 2 (Bos taurus) (UniProt Q8HY88); experiment: Agonist activity at TREK1 in bovine AZF cells assessed as increase in K+ current at 40 uM by whole-cell patch clamp method relative to control; assay type: cell-based
T4 sequence (whole entry): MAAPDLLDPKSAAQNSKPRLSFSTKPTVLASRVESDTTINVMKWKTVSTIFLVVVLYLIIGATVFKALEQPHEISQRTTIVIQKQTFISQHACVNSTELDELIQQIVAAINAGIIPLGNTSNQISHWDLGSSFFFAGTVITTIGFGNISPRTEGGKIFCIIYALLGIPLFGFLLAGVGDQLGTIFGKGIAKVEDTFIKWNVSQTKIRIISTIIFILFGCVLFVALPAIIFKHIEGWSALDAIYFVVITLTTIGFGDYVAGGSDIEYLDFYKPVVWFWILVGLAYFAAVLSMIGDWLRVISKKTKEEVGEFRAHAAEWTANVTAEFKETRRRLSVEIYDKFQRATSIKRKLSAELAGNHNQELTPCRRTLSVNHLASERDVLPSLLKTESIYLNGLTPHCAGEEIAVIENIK

[20] = Half life in rat liver microsomes at 40 mM in presence of NADPH-cofactor by HPLC analysis; assay type: ADME, microsome
Mus musculus [21] = experiment: Antinociceptive activity in CD1 mouse assessed as increase in thermal-stimulus induced paw withdrawal latency at 3 mg/kg, sc measured after 30 mins by hot plate method relative to control; assay type: functional
In short: (§4)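 Male CD1 mice (20–25 g), groups of 8, scored blind. After 5 min on a room-temperature plate, mice are placed on a 52 °C hotplate. Latency is the time to licking of fore- or hindpaws or flicking of hindpaws, with a 30 s cut-off. Two consecutive stable baseline latencies are taken, then latency is read 30 and 45 min after s.c. injection. % effect = (post − pre)/pre × 100.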

Mus musculus [22] = experiment: Antinociceptive activity in CD1 mouse assessed as increase in thermal-stimulus induced paw withdrawal latency at 3 mg/kg, sc measured after 45 mins by hot plate method relative to control; assay type: functional; in short: as §4
[23] = target: T2, Potassium channel subfamily K member 2 (Homo sapiens); experiment: Agonist activity at human TREK1 expressed in xenopus oocytes assessed as increase in K+ current at 20 uM measured at 0 mV by double microelectrode method relative to control; assay type: cell-based
Liver = experiment: Drug metabolism in rat liver microsomes assessed as (E)-2-Cyano-3-(3,4-dihydroxyphenyl)acrylic acid formation at 40 mM in presence of NADPH-cofactor measured after 24 hrs by HPLC analysis; assay type: ADME, microsome; settings: 40000 µM
In short: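 Incubation mix: rat liver microsomes (20 mg/mL stock), phosphate buffer pH 7.4 and NADPH (40 mM stock). Drug was added from a 40 mM DMSO stock. Samples were vortexed and incubated at 37 °C with stirring.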

Potassium channel subfamily K member 9 (Homo sapiens), sequence (Q9NPC2 whole entry): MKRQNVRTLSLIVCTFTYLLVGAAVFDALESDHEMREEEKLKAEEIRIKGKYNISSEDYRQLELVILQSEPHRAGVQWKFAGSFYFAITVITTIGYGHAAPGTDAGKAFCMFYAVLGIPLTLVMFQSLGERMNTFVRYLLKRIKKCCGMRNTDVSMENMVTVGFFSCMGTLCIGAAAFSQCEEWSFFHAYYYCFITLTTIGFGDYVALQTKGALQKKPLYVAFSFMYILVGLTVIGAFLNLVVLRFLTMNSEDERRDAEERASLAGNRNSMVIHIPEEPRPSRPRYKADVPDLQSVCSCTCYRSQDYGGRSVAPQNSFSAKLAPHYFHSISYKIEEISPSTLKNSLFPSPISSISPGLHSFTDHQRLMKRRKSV

| SMILES | inhibition in vivo at 10 mg/kg (Mus musculus [4]) [%] | Activity (Mus musculus [5]) [%] | Activity (Mus musculus [6]) [%] | Activity (Mus musculus [7]) [%] | Activity (Mus musculus [8]) [%] | Activity (Mus musculus [9]) [%] | Activity (Mus musculus [10]) [%] | Activity (Mus musculus [11]) [%] | Activity (Mus musculus [12]) [%] | also measured |
| --- | --- | --- | --- | --- | --- | --- | --- | --- | --- | --- |
| N#C/C(=C\c1cc2ccccc2[nH]1)C(=O)Nc1ccccc1 | 52 | 49.5 | 49.5 | 27.9 | 39.2 | 18.7 | 51.2 | 33 | 0 | fold change (FC) [1]: 1.2; fold change (FC) [2]: 0.9; fold change (FC) [3]: 2.16 to 2.2; fold change (FC) [13]: 1.6 |
| N#C/C(=C\c1ccoc1)C(=O)Nc1ccccc1 | 48 | 107.7 | 148.6 | 24.8 | 22.1 | 29.2 | 35.1 | 0 | 0 | fold change (FC) [14]: 0.5; fold change (FC) [15]: 1; fold change (FC) [16]: 4.64; fold change (FC) [17]: 3 |
| CCOC(=O)/C(C#N)=C/c1cccc2ccccc12 | 44.7 | 93.2 | 67.5 | 17.4 | 31.1 | 18 | 34.4 | 0 | 0 | fold change (FC) [18]: 1.59 |
| O=C(O)/C=C/c1ccc(O)c(O)c1 | – | – | – | – | – | – | – | – | – | fold change (FC) [19]: 1 |
| N#C/C(=C\c1cc2ccccc2[nH]1)C(=O)OC1CCCCC1 | 83.6 | 65.7 | 52.6 | – | – | – | – | – | – | fold change (FC) [3]: 1.98; half-life [20]: 25 to 45 min |
| CN1CC[C@]23c4c5ccc(O)c4O[C@H]2[C@@H](O)C=C[C@H]3[C@H]1C5 [MORPHINE] | – | – | – | 98.6 | 124.5 | 86.7 | 94.6 | 12.6 | 24.3 | Activity (Mus musculus [21]): 185%; Activity (Mus musculus [22]): 159.7% |
| CCOC(=O)/C(C#N)=C/c1ccc(O)c(O)c1 | 57.8 | 34.6 | 21.8 | – | – | – | – | – | – | fold change (FC) [18]: 1.54; fold change (FC) [19]: 1; fold change (FC) [23]: 2.76; half-life [20]: < 4 min; Drug metabolism (Liver): Metabolite_Detected |

— ChEMBL document CHEMBL3992520, “Development of the First Two-Pore Domain Potassium Channel TWIK-Related K+ Channel 1-Selective Agonist Possessing in Vivo Antinociceptive Activity” (J Med Chem, 2017)
